Measured values as given in ChEMBL document CHEMBL2331542, “Synthesis and in vitro antibacterial activity of quinolone/naphthyridone derivatives containing 3-alkoxyimino-4-(methyl)aminopiperidine scaffolds” (2013).
Values after ≈ are worked out from the molar mass of the structure shown.

Experiments:
Assay type in all cases: functional
[1] = tested on: Staphylococcus epidermidis; assay: Antibacterial activity against methicillin-sensitive Staphylococcus epidermidis isolate 12-1
Procedure, shortened: (§1)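 MIC determined in vitro by a standard technique and defined as the lowest compound concentration giving complete inhibition of bacterial growth. The Gram-positive and Gram-negative panels were tested alongside gemifloxacin, levofloxacin and ciprofloxacin reference drugs.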

Streptococcus pneumoniae [2] = assay: Antibacterial activity against Streptococcus pneumoniae isolate 12-5; procedure, shortened: as §1
[3] = tested on: Staphylococcus epidermidis; assay: Antibacterial activity against methicillin-resistant Staphylococcus epidermidis isolate 12-5
Procedure, shortened: (§2)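 MIC determined in vitro by standard techniques, defined as the lowest compound concentration giving complete inhibition of bacterial growth. Gemifloxacin, levofloxacin and ciprofloxacin were tested alongside as reference drugs.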

Klebsiella pneumoniae [4] = assay: Antibacterial activity against Klebsiella pneumoniae isolate 12-2; procedure, shortened: as §1
Pseudomonas aeruginosa [5] = assay: Antibacterial activity against Pseudomonas aeruginosa ATCC 27853; procedure, shortened: as §1
Pseudomonas aeruginosa [6] = assay: Antibacterial activity against Pseudomonas aeruginosa isolate 12-1; procedure, shortened: as §1
[7] = tested on: Staphylococcus epidermidis; assay: Antibacterial activity against methicillin-sensitive Staphylococcus epidermidis isolate 12-2; procedure, shortened: as §1
Klebsiella pneumoniae [8] = assay: Antibacterial activity against Klebsiella pneumoniae isolate 12-4; procedure, shortened: as §1
Escherichia coli [9] = assay: Antibacterial activity against Escherichia coli isolate 12-1; procedure, shortened: as §1
Staphylococcus aureus [10] = assay: Antibacterial activity against methicillin-sensitive Staphylococcus aureus isolate 12-7; procedure, shortened: as §1
Staphylococcus aureus [11] = assay: Antibacterial activity against methicillin-resistant Staphylococcus aureus isolate 12-13; procedure, shortened: as §2
Escherichia coli [12] = assay: Antibacterial activity against extended-spectrum beta-lactamase-producing Escherichia coli isolate 12-2; procedure, shortened: as §1
Escherichia coli [13] = assay: Antibacterial activity against Escherichia coli isolate 12-4; procedure, shortened: as §1
Staphylococcus aureus [14] = assay: Antibacterial activity against Staphylococcus aureus […]; procedure, shortened: as §1
Streptococcus pneumoniae [15] = assay: Antibacterial activity against Streptococcus pneumoniae isolate 12-2; procedure, shortened: as §1
[16] = tested on: Staphylococcus epidermidis; assay: Antibacterial activity against methicillin-resistant Staphylococcus epidermidis isolate 12-33; procedure, shortened: as §2
Staphylococcus aureus [17] = assay: Antibacterial activity against methicillin-resistant Staphylococcus aureus isolate 12-15; procedure, shortened: as §2
Klebsiella pneumoniae [18] = assay: Antibacterial activity against extended-spectrum beta-lactamase-producing Klebsiella pneumoniae isolate 12-4; procedure, shortened: as §1
Escherichia coli [19] = assay: Antibacterial activity against Escherichia coli ATCC 25922; procedure, shortened: as §1
Pseudomonas aeruginosa [20] = assay: Antibacterial activity against Pseudomonas aeruginosa isolate 12-2; procedure, shortened: as §1
Staphylococcus aureus [21] = assay: Antibacterial activity against methicillin-sensitive Staphylococcus aureus isolate 12-10; procedure, shortened: as §1
Escherichia coli [22] = assay: Antibacterial activity against Escherichia coli isolate 12-5; procedure, shortened: as §1
Klebsiella pneumoniae [23] = assay: Antibacterial activity against extended-spectrum beta-lactamase-producing Klebsiella pneumoniae isolate 12-2; procedure, shortened: as §1
Escherichia coli [24] = assay: Antibacterial activity against extended-spectrum beta-lactamase-producing Escherichia coli isolate 12-1; procedure, shortened: as §1
Escherichia coli [25] = assay: Antibacterial activity against extended-spectrum beta-lactamase-producing Escherichia coli isolate 12-4; procedure, shortened: as §1
Klebsiella pneumoniae [26] = assay: Antibacterial activity against extended-spectrum beta-lactamase-producing Klebsiella pneumoniae isolate 12-1; procedure, shortened: as §1
[27] = tested on: Staphylococcus epidermidis; assay: Antibacterial activity against methicillin-sensitive Staphylococcus epidermidis isolate 12-3; procedure, shortened: as §1
Staphylococcus aureus [28] = assay: Antibacterial activity against methicillin-resistant Staphylococcus aureus isolate 12-3; procedure, shortened: as §2
[29] = tested on: Staphylococcus epidermidis; assay: Antibacterial activity against methicillin-resistant Staphylococcus epidermidis isolate 12-35; procedure, shortened: as §2
Staphylococcus aureus [30] = assay: Antibacterial activity against methicillin-sensitive Staphylococcus aureus isolate 12-6; procedure, shortened: as §1
Klebsiella pneumoniae [31] = assay: Antibacterial activity against Klebsiella pneumoniae isolate 12-1; procedure, shortened: as §1

CO/N=C1\CN(c2c(F)cc3c(=O)c(C(=O)O)cn(C4CC4)c3c2OC)CCC1N (stereo unspecified)
MIC [1]: 0.25 µg/mL (≈ 0.597 µM) | MIC (Streptococcus pneumoniae [2]): 2 µg/mL (≈ 4.78 µM) | MIC [3]: 0.25 µg/mL (≈ 0.597 µM) | MIC (Klebsiella pneumoniae [4]): 2 µg/mL (≈ 4.78 µM) | MIC (Pseudomonas aeruginosa [5]): 4 µg/mL (≈ 9.56 µM) | MIC (Pseudomonas aeruginosa [6]): 16 µg/mL (≈ 38.2 µM) | MIC [7]: 0.5 µg/mL (≈ 1.19 µM) | MIC (Klebsiella pneumoniae [8]): 0.5 µg/mL (≈ 1.19 µM) | MIC (Escherichia coli [9]): 2 µg/mL (≈ 4.78 µM) | MIC (Staphylococcus aureus [10]): 8 µg/mL (≈ 19.1 µM) | MIC (Staphylococcus aureus [11]): 0.25 µg/mL (≈ 0.597 µM) | MIC (Escherichia coli [12]): 64 µg/mL (≈ 153 µM) | MIC (Escherichia coli [13]): 128 µg/mL (≈ 306 µM) | MIC (Staphylococcus aureus [14]): 0.06 µg/mL (≈ 0.143 µM) | MIC (Streptococcus pneumoniae [15]): 0.25 µg/mL (≈ 0.597 µM) | MIC [16]: 2 µg/mL (≈ 4.78 µM) | MIC (Staphylococcus aureus [17]): 0.25 µg/mL (≈ 0.597 µM) | MIC (Klebsiella pneumoniae [18]): 64 µg/mL (≈ 153 µM) | MIC (Escherichia coli [19]): 4 µg/mL (≈ 9.56 µM) | MIC (Pseudomonas aeruginosa [20]): 16 µg/mL (≈ 38.2 µM) | MIC (Staphylococcus aureus [21]): 0.125 µg/mL (≈ 0.299 µM) | MIC (Escherichia coli [22]): 64 µg/mL (≈ 153 µM) | MIC (Klebsiella pneumoniae [23]): 16 µg/mL (≈ 38.2 µM) | MIC (Escherichia coli [24]): 64 µg/mL (≈ 153 µM) | MIC (Escherichia coli [25]): 16 µg/mL (≈ 38.2 µM) | MIC (Klebsiella pneumoniae [26]): 8 µg/mL (≈ 19.1 µM) | MIC [27]: 0.25 µg/mL (≈ 0.597 µM) | MIC (Staphylococcus aureus [28]): 0.25 µg/mL (≈ 0.597 µM) | MIC [29]: 0.25 µg/mL (≈ 0.597 µM) | MIC (Staphylococcus aureus [30]): 0.25 µg/mL (≈ 0.597 µM) | MIC (Klebsiella pneumoniae [31]): 2 µg/mL (≈ 4.78 µM)
